We go through three compounds from paper PMC4229023 (Biomacromolecules, 2014).

Structures are written as SMILES. Bounds are passed on as bounds.

The subject of data set [1] is PC-3 xenografts. To be noted: cited from earlier work.
Data set [2] relates to 4T1.2 mouse breast cancer cell line. Nature of the data set: MTT cytotoxicity. The data set is classed as cell-based. To be noted: 4T1.2 cells.
The test system of data set [3] is HCT-116 human colon carcinoma cell line. Kind of data set: MTT cytotoxicity. The data set is classed as cell-based. Particulars: HCT-116 cells.
Data set [4] is described as follows: Maximum tolerated dose study. The data set is classed as in vivo, CD-1 mice. The gist of the method: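 Body weight and survival were checked daily for 2 weeks. MTD was taken as the highest dose causing neither more than 15% body-weight loss nor any death within 2 weeks.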
The nature of data set [5]: Plasma pharmacokinetics. The data set is classed as in vivo. To be noted: 5 mg DOX/kg i.v., female BALB/c mice.

Consider `CCCCCCCCCCCCCCCCCCN1C(=CC=CC=CC2=[N+](CCCCCCCCCCCCCCCCCC)c3ccccc3C2(C)C)C(C)(C)c2ccccc21.[O-][Cl+3]([O-])([O-])[O-]` [free DiD dye, 1,1′-dioctadecyl-3,3,3′,3′-tetramethylindodicarbocyanine perchlorate], for which the “tumor accumulation (NIRF imaging)” value in data set [1] is “No obvious tumor accumulation”.
With `CC(C)=CCC/C(C)=C/CC/C(C)=C/CSc1ccccc1C(=O)O` [FTS, S-trans, trans-farnesylthiosalicylic acid], the “cytotoxicity of drug-free carriers and FTS” value in data set [2] and in data set [3] was “inhibited the tumor cell growth in a concentration-dependent manner” throughout.
The term Cmax denotes the peak of the concentration-time curve. The Vd is the apparent volume that relates the amount in the body to the concentration in plasma or blood. Read a high Vd as extensive tissue distribution. `COc1cccc2c1C(=O)c1c(O)c3c(c(O)c1C2=O)C[C@@](O)(C(=O)CO)C[C@@H]3O[C@H]1C[C@H](N)[C@H](O)[C@H](C)O1` [DOX, Doxorubicin]: the tolerability result in data set [4] (10 mg/kg DOX) is “well tolerated”. In data set [4] (15 mg DOX/kg), the “decrease in the body weight” value is given as more than 15%. Moreover, in data set [4] (15 mg DOX/kg i.v., n = 4, listed as free DOX), the Animal death entry is “death of all treated mice”. In addition, the “maximum tolerated dose (MTD)” value in data set [4] (DOX dose, single i.v. dose, female CD-1 mice, 2 weeks) is approximately 10 mg/kg. In data set [5], this compound showed a Cmax of 3590 ng/mL and a Vd of 7.34 L/kg. Moreover, the T1/2 in data set [5] (noncompartmental) came to 1.74 h. The AUC0-inf in data set [5] (plasma) came to 3430 ng·h/mL.
